Cav3 T inh: human Cav3.2 channel inhibition, primary screen | O95180 | Cav3.2-expressing cells, Fluo-4 calcium fluorescence FDSS; hits give low values | B-score at 10 µM | 100,000 compounds, 4% hits;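 active = single-dose well whose peak fluorescence ratio is a statistical outlier from its plate by either plate-standardised score or position-corrected B-score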
HIV Rev-RRE inh: HIV Rev-RRE protein-RNA interaction inhibition. 97,000 compounds, 0.79% hits. P05866. AID 704. Rev peptide-RRE RNA binding, FRET. inhibition, % at 8 µM;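 active = inhibition above the screen-wide mean plus 3 SD, cut at about 35% in these data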;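 note: 0% = median DMSO wells and 100% = median Neomycin B control wells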
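Assay system: labelled RRE RNA duplex and labelled Rev peptide / Medium: HEPES pH 7.5 salt buffer with EDTA / Reagent: labelled Rev peptide / Schedule: 5 + 15 min at 25 °C / Signal: FRET, excitation 480 nm, emission 540 nm donor and 671 nm acceptor / Benchmarks: DMSO and neomycin B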
PLK1 PBD inh: inhibitors of human Plk1 polo box domain binding. P53350. Plk1 PBD phosphopeptide binding, fluorescence polarization. inhibition, %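 (tested at about 20 µM)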. 97,000 compounds, 0.13% hits; in the data active = inhibition above about 34%, passing the limit was not always enough
PLK1 inh: inhibitors of human PLK1 kinase; recombinant PLK1 kinase, TR-FRET peptide phosphorylation; inhibition, % at 10 µM; 97,000 compounds, 0.53% hits; AID 619;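 active = inhibition of 50% or more in the single-concentration screen; inactive = inhibition below 50%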;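 note: 0% = DMSO max control and 100% = H-89 dihydrochloride min control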
FAK blocker: blocks human focal adhesion kinase activity. Q05397. biochemical FAK kinase activity assay. inhibition, %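 (tested at 7 µM)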. 97,000 compounds, 0.84% hits. AID 727; in the data active = inhibition above about 19%;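 note: 0% = DMSO and 100% = reference compound high control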
Target sequence (Q05397 whole entry, looked up): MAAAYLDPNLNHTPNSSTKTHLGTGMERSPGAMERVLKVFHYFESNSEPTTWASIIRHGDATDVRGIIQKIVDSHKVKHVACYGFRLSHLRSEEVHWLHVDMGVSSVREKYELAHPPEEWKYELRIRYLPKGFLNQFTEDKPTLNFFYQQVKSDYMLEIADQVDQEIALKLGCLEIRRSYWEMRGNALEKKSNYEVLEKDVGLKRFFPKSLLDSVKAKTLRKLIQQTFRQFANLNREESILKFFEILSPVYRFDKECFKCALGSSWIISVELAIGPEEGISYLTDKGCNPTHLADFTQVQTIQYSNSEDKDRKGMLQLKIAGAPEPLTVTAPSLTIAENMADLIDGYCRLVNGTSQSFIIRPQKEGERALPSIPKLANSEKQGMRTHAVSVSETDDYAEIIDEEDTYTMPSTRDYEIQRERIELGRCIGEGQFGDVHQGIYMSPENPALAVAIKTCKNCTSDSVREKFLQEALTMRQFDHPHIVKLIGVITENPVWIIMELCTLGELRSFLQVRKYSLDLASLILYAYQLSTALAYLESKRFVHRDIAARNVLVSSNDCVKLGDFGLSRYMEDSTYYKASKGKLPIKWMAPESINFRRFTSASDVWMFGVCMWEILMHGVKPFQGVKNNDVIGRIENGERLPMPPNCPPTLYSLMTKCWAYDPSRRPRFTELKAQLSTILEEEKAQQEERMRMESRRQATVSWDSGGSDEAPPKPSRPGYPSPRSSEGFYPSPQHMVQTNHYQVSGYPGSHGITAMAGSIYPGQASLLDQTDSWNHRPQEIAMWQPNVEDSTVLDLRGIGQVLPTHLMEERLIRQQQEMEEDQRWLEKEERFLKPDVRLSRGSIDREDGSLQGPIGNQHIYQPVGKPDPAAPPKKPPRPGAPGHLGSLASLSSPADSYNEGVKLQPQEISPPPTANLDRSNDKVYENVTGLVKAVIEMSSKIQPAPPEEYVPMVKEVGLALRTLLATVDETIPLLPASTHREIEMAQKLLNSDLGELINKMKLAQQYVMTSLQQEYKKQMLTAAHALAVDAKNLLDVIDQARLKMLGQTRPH
EphB4 ephrin blk: antagonists of human EphB4-ephrin-B2 interaction. EphB4 LBD / TNYL-RAW-Alexa532 peptide, fluorescence polarization. AID 720. inhibition, % at 7 µM. 97,000 compounds, 0.15% hits;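 active = inhibition above the screen-wide mean inhibition plus 3 SD, cut at about 15% in these data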;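 note: 0% = DMSO wells and 100% = excess unlabeled TNYL-RAW peptide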
The depositor's hits bear a star; · = not tested or not shown; [ ] = another dose, or the depositor's remark. Hits are enriched below; roughly 5.3% of the tested compounds scored in any of these assays.

SMILES | Cav3 T inh | HIV Rev-RRE inh | PLK1 PBD inh | PLK1 inh | FAK blocker | EphB4 ephrin blk
CCOCCCNc1nc2c(C)cccn2c(=O)c1/C=C1\SC(=S)N(CC(C)C)C1=O | · | 43.6* | -29.4 | -15.5 | -5.5 | -4.6
CC(=Nc1ccc(O)cc1)c1sc2ccccc2c1O | -1.09 | 42.4* | -35.5 | -6.1 | 0.1 | 8.7
COC(=O)[C@@]1(Cc2ccc(OC)cc2)[C@H]2c3cc(C(=O)N4CCCC4)n(CCn4cc([N+](=O)[O-])nc4C)c3C[C@H]2CN1C(=O)c1ccccc1 | 1.15 | · | · | · | · | ·
CC(=O)Nc1ccc(S(=O)(=O)NC2(C(F)(F)F)N=C(c3ccccc3)NC2=O)cc1 (centres undefined) | 0.866 | 4.5 | -5.0 | -7.2 | -1.6 | 0.3
C=C(C)CSc1nc2c(c(=O)[nH]c(=O)n2C)n1CCC(C)C | -3.06 | 5.0 | -2.0 | -5.7 | 6.0 | -0.5
CC(=O)Nc1ccc(NC(=O)COC(=O)Cc2cccs2)cc1 | 0.417 | 6.1 | -27.5 | -3.3 | -1.1 | -3.5
Cc1cc2c(nc1C)CCCN2C[C@@H](C)O/N=C1/[C@H]2CCn3c(=O)n(-c4ccccc4)c(=O)n3[C@H]2[C@H](O)[C@@H]2O[C@H]12 | -0.492 | · | · | · | · | ·
Cc1nc2c(-c3ccc(F)cc3)c(C)nn2c(C)c1CCC(=O)N1CCN(c2ccc(F)cc2)CC1 | -6.17* | 1.8 | 5.9 | -12.0 | -0.8 | 3.1
O=C(CCn1c(=O)[nH]c2ccsc2c1=O)N(CCc1ccccc1)Cc1ccccc1 | -4.35* | 14.2 | 11.3 | -1.2 | -0.4 | 3.4
CCc1nc(N2CCOCC2)c(C#N)c2c1CCCC2 | -4.46* | 12.3 | -5.5 | -7.9 | -1.7 | 1.1
COC(C/C=C\C(=O)[C@@H](C)OCc1ccccc1)OC | 1.83 | · | · | · | · | ·
CC1CC(N(C(=O)c2ccco2)c2ccccc2)c2ccccc2N1C(=O)c1ccco1 (centres undefined) | -5.33* | 0.1 | 1.3 | -10.2 | -0.1 | -4.1
CCOC(=O)c1ccc(NC(=O)CSc2nc3cccnc3n2C)cc1 | 0.202 | 2.2 | 0.9 | -5.3 | -1.8 | -2.7
O=C(NCCSCc1ccc(Cl)cc1Cl)c1ccc(CN2CCOCC2)cc1 | -4.32* | 4.0 | -26.1 | -5.2 | -0.9 | -0.7
COc1cccc(OC)c1-c1nn2c(-c3cc(-c4ccccc4)n[nH]3)nnc2s1 | 0.911 | -268.5 | 3.2 | -12.4 | -239.7 | 62.5*
CC(C)C1Oc2ccccc2N(CC(=O)N(Cc2ccncc2)Cc2ccco2)C1=O (centres undefined) | -0.79 | 4.0 | 8.7 | -13.7 | 1.1 | 5.0
CCCCn1c(NC(=O)CC)c(C#N)c2nc3ccccc3nc21 | 0.268 | 11.7 | -25.5 | 17.7 | 1.6 | 2.1
CC(C)(C)CC(=O)NC(=S)N1CCCCCC1 | 1.57 | 6.1 | -0.4 | -1.1 | -2.7 | 0.7
CC1N(O)C(C)(C)C(c2ccccc2)=[N+]1[O-] (centres undefined) | 0.908 | 8.8 | -3.1 | -7.3 | 1.8 | 4.3
O=S(=O)(c1ccc(Br)cc1)N1CCCC1c1nc2ccccc2s1 (centres undefined) | -4.6* | 9.8 | 12.2 | -5.8 | 0.1 | 0.8
Cn1c(CNc2nc(-c3ccccc3)cs2)nnc1SCC(=O)OC1CCCCC1 | -6.11* | · | · | · | · | ·
Cc1ccccc1-c1cc(C(=O)Nc2sc(C(=O)OC(C)C)c(C)c2C#N)c2ccccc2n1 | -3.16 | 4.2 | 18.3 | -2.9 | -1.6 | -0.2
C#Cc1ccc([C@H]2C=C(C(=O)Nc3ccccc3)O[C@@H](OCc3ccc(CO)cc3)C2)cc1 | -1.63 | · | · | · | · | ·
COc1ccc(N(CC(=O)N2CC=C(c3ccccc3)CC2)S(=O)(=O)c2c(C)noc2C)cc1 | -1.02 | -0.1 | -17.8 | -8.9 | 3.6 | -12.0
COC(=O)c1nn(-c2ccccc2)c(-c2ccccc2)c1C(=O)c1ccccc1 | -7.79* | 3.9 | 2.4 | -1.6 | -1.3 | 2.1
SMILES | Cav3 T inh | HIV Rev-RRE inh | PLK1 PBD inh | PLK1 inh | FAK blocker | EphB4 ephrin blk
COc1ccc(CC(=S)N2CCOCC2)cc1 | 0.0692 | 0.5 | 14.8 | -3.8 | 0.6 | -5.0
O=C(C1=C(O)C(=O)N(Cc2ccco2)C1c1ccccc1)c1cccs1 (centres undefined) | -3.37 | 0.8 | 8.7 | -24.9 | -8.1 | -7.5
C/C=C\C=C/C(=O)Nc1cccc(C2=NOC3(C2)C[C@H](C(N)=O)N(C(=O)Cc2ccc([N+](=O)[O-])cc2)C3)c1 (some centres undefined) | 0.14 | · | · | · | · | ·
COc1cccc(C(=O)N(Cc2ccc(N(C)C)cc2)C2CCS(=O)(=O)C2)c1 (centres undefined) | 0.776 | -2.2 | -11.4 | -5.7 | 0.2 | -6.7
Cc1ccc(SCCNC(=O)c2ccc(C)c(S(=O)(=O)Nc3cccc(C)c3)c2)cc1 | -4.56* | 9.4 | -13.3 | -11.9 | 1.0 | -4.9
CCOC(=O)C1=C(CNCCc2ccc(Cl)cc2)NC(=O)NC1c1ccc2c(c1)OCO2 (centres undefined) | -4.57* | 8.6 | 3.2 | -3.2 | -0.2 | 3.2
O=c1[nH]c2ccccc2n1CCCN1CCN(C(c2ccccc2)c2ccccc2)CC1 | -4.99* | · | · | · | · | ·
CCCCOC(=O)c1c(C)oc2ccc(NS(=O)(=O)c3ccc4c5c(cccc35)C(=O)N4)cc12 | -5.76* | 4.0 | 34.0 | -8.1 | 5.2 | -9.3
Cc1cccc(N2CCN(C(=O)CCCSc3nc4ccccc4[nH]3)CC2)c1C | -5.53* | 3.0 | -32.9 | -4.5 | -9.2 | 2.9
Cc1ccc(Cn2ccc(NC(=O)c3noc4c3CCc3ccccc3-4)n2)cc1 | 1.03 | -1.2 | 3.7 | -2.8 | 3.5 | 4.0
COc1ccccc1N1CCN(C(=O)c2ccc3nc(-c4ccco4)c(-c4ccco4)nc3c2)CC1 | -6.21* | -4.2 | -8.9 | 3.2 | 13.0 | -6.1
CCOC(=O)c1ccc(NC(=O)c2nc[nH]c2C(=O)N[C@@H](CC(C)C)C(=O)OCc2ccccc2)cc1 | -0.122 | · | · | · | · | ·
c1ccc2c(c1)CCCN2Cc1nnnn1CC1CCCO1 (centres undefined) | 0.558 | 54.7* | -36.7 | 27.2 | 0.4 | -1.6
CCOC(=O)c1sc(N)c(C#N)c1COC(=O)CNC(=O)c1cc(OC)c(OC)c(OC)c1 | · | 53.3* | -20.9 | -0.7 | 0.0 | -1.7
Cc1csc(NC(=O)CSc2ncnc3c2cnn3-c2ccccc2Cl)n1 | -5.54* | -1.6 | 18.6 | -9.6 | -0.8 | -16.7
COc1ccc(-n2c(Cc3cccn3C)nnc2SCC(=O)Nc2ccc(F)cc2F)cc1 | -8.44* | · | · | · | · | ·
CCS(=O)(=O)c1ccc2oc(SCC(=O)NC34CC5CC(CC(C5)C3)C4)nc2c1 | -7.16* | 10.3 | -14.8 | -2.6 | 0.9 | 0.8
CC(C)c1ccc(S(=O)(=O)N2CCN(CC(=O)Nc3ccc4c(c3)OCO4)CC2)cc1 | -6.92* | · | · | · | · | ·
Cc1ccc(C(=O)NNC(=O)C2CCN(Cc3ccccc3)CC2)cc1 | · | -0.8 | -14.4 | -2.0 | -8.2 | -4.2
C[C@]12CC[C@@H]3c4ccc(O)cc4CC[C@H]3[C@@H]1CC[C@@H]2OC(=O)CCC(=O)O | -0.327 | · | · | · | · | ·
OC1CN=C2C=CC=CN2C1 (centres undefined) | -7.36* | 5.5 | 2.7 | 25.1 | -0.6 | -5.8
CCOC(=O)CSC1=C(C#N)C(c2ccccc2Cl)C(C(=O)OC)C(=O)N1 (centres undefined) | 2.39 | 6.1 | 3.2 | -5.2 | 0.0 | 2.1
Cc1ccccc1Cn1c(Cc2ccccc2)nc2ccccc21 | -5.55* | 14.3 | -3.9 | -14.4 | 4.2 | -2.9
c1csc(CSc2nc3ccccc3s2)c1 | 0.000325 | · | · | · | · | ·
